An excerpt weighted towards active compounds, which were near 0.81% of everything screened.
PKD1 inh: inhibitors of human PKD1 kinase; Q15139; PKD1 kinase fluorescence polarization assay; inhibition, % (no concentration beside the values); 200,000 compounds, 0.056% hits; in the data active = inhibition above about 50%
Calpain2 inh: blocks pig calpain II enzyme activity; 220,000 compounds, 0.37% hits; inhibition, % at 16 µM; AID 1236; purified calpain II, fluorogenic peptide substrate, 30 min;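 active = inhibition above about 50%, limit read from the data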
HMGR II inh: E. faecalis class II HMG-CoA reductase inhibition; 190,000 compounds, 0.41% hits; inhibition, % at 10 µM; purified E. faecalis HMGR, NADPH absorbance 340 nm kinetic;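 active = inhibition above a set limit, the median over all tested compounds plus 3 SD, cut at about 9.5% in these data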;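 also: enzyme runs in reverse so mevalonate oxidation gives rising NADPH absorbance; 0% = complete reaction with DMSO and 100% = background rate lacking mevalonate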
Rad51 HR inh: Rad51 (human) homologous recombination inhibition; 200,000 compounds, 0.085% hits; inhibition, % at 10 µM; AID 1385; hRad51 DNA strand exchange, fluorescence dequenching; Q06609;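 active = inhibition above 40% at the single screening dose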;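 also: 0% = DMSO control wells and 100% = blanks with heterologous ssDNA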
Target sequence (Q06609 whole entry, looked up): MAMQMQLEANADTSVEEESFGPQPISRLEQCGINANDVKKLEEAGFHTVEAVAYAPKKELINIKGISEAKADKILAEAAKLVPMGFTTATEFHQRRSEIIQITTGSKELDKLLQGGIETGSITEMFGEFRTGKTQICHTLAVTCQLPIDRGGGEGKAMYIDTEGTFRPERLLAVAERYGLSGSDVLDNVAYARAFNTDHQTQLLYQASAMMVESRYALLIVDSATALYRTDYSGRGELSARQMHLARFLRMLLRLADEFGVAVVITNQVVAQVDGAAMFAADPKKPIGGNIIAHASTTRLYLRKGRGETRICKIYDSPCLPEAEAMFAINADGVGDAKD
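Material: Human Rad51 nucleoprotein filaments preassembled on unlabelled ssDNA | Also added: Labelled 47-mer dsDNA for strand exchange | Dosing: Single dose, 10 µM final compound | Schedule: 30-min compound preincubation and 15-min exchange, both room temperature | Technique: Fluorescence dequenching at 485/520 nm | Measure: Percent inhibition relative to plate controls and blanks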
Pf gametocyte: P. falciparum stage V gametocyte viability inhibition; inhibition, % at 10.9 µM; P. falciparum stage V gametocytes, ATP luminescence, 24 h; 150,000 compounds, 0.065% hits;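 active = inhibition above the mean plus 3 SD of compounds within the control limits, set per campaign, cut at about 38% in these data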;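 also: 0% = DMSO wells and 100% = medium only without gametocytes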
Redox H2O2 prof: compounds producing H2O2 with reducing agent – biochemical, NIH compound library profiling, artefact control for MLSCN library redox annotation, primary screen; activation, % at 10 µM; DTT-dependent redox cycling H2O2, phenol red/HRP absorbance; 100% = 100 µM peroxide control, 0% = buffer; AID 878; 200,000 compounds, 0.03% hits;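 active = activation of at least 50% relative to the plate's high and low controls in the primary single-dose screen; inactive = activation below 50%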;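 also: compound incubated with DTT at 0.8 mM final as the reducing agent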
Numbers without * were called inactive; / = no result shown.

SMILES	PKD1 inh	Calpain2 inh	HMGR II inh	Rad51 HR inh	Pf gametocyte	Redox H2O2 prof
CCN(CC)C(=S)NCCc1ccccc1	-5.7	-5.5	11.8*	-21.4	/	0.2
COC(=O)c1c(NC(=O)C2C3CCC(C3)C2C(=O)O)sc2c1CCCCC2 (stereo unspecified)	79.2*	-15.1	2.4	9.9	17.8	-0.2
Cc1cc(-c2cc(C(=O)NCc3ccccc3)on2)nc(NC2CCCC2)n1	/	6.9	/	6.4	/	/
COc1ncnc2c1ncn2CC1COC(C)(C)O1 (stereo unspecified)	/	/	/	/	4.4	/
C[C@H](CO)N1C[C@H](C)[C@@H](CN(C)Cc2ccc(-c3ccccc3)cc2)Oc2c(NC(=O)Nc3ccc(C(F)(F)F)cc3)cccc2C1=O	/	/	/	/	-33.4	/
Nc1nonc1-n1nnc(C(=O)O)c1-c1cccs1	-0.7	-14.4	10.1*	0.8	2.8	2.3
CCn1cc(/C=N/NS(=O)(=O)c2ccc(OC)cc2)c(C)n1	6.9	-24.2	-2.5	45.4*	-6.0	0.1
CC(C)(C)n1nnnc1SCC(=O)Nc1nn(-c2ccccc2)nc1C(N)=O	-3.7	-62.4	10.0*	-0.4	9.6	-0.3
COc1ccc(S(=O)(=O)N(C)C[C@H]2Oc3ccc(NC(=O)NC4CCCCC4)cc3C(=O)N([C@H](C)CO)C[C@@H]2C)cc1	/	/	/	/	5.2	/
O=C(NCCC1=CCCCC1)c1ccc2c(c1)N(Cc1ccccc1)C(=O)CS2	-16.1	59.9*	0.6	-4.6	/	0.0
COCCn1c(SCc2ccccc2F)nc2ccccc2c1=O	-3.5	51.0*	-6.5	7.7	-4.7	-0.5
CCOC(=O)N1CCN(c2cc(NCCO)c([N+](=O)[O-])c3nonc23)CC1	-3.1	-3.2	13.1*	15.4	9.6	0.0
O=[N+]([O-])c1c(NCCO)cc(N2CCCCC2)c2nonc12	-6.8	-1.1	-3.0	1.4	17.6	-0.5
CCOC(=O)CCC(NC(=O)CC(=O)NC(CCC(=O)OCC)C(=O)OCC)C(=O)OCC (stereo unspecified)	-13.6	-4.0	10.3*	0.8	-31.7	-0.8
CCOc1ccc(S(=O)(=O)NCCC(=O)OCC(=O)Nc2cc(C)on2)cc1	/	9.3	/	/	4.5	/
CCOCCCNc1ccc(N2C(=O)C3CCCCC3C2=O)cc1[N+](=O)[O-] (stereo unspecified)	0.9	58.7*	-3.8	10.5	-14.9	-1.0
CCn1cc(/C=N/NS(=O)(=O)c2ccc(C)cc2)c(C)n1	9.3	10.5	-5.0	/	-15.6	0.1
CCN(CC)CCOC(=O)c1ccc(NC(=O)c2ccc(Cl)c(S(=O)(=O)N3CCCCCC3)c2)cc1	-0.6	28.1	-2.3	-8.5	-3.3	0.4
COc1ccccc1OCc1nc2ccccc2[nH]1	-10.3	5.6	-2.8	-1.5	-7.2	-0.9
O=C(COc1ccccc1)Nc1ccc(S(=O)(=O)N2CCCC2)cc1	-2.5	-4.1	-2.6	-1.1	/	0.1
COC(=O)c1ccc(-n2c(C)cc(C(=O)CSc3cccc[n+]3[O-])c2C)cc1	-4.7	-7.7	1.6	72.8*	35.5	-0.4
CCOC(=O)/C(=N\Nc1cc(Cl)ccc1Cl)N1CC(C)OC(C)C1 (stereo unspecified)	/	-45.8	/	41.9*	2.2	/
CCC(=O)Nc1ccc(Cl)c(NC(=S)NC(=O)c2cc3ccccc3o2)c1	-9.1	51.4*	-7.0	/	20.3	-0.3
COc1ccc(N2CCN(CCC(N)=O)CC2)cc1	5.5	-15.8	-4.6	107.6*	/	0.0
CC(C)n1c(O)c(N=NC(=O)CNC(=O)CCc2ccccc2)c2ccccc21	/	66.4*	/	/	-2.8	/
SMILES	PKD1 inh	Calpain2 inh	HMGR II inh	Rad51 HR inh	Pf gametocyte	Redox H2O2 prof
Cc1cccc(C)c1NC(=O)CN	/	-18.9	/	20.1	22.9	/
CC(=O)c1c(C)[nH]c(C(=O)OCc2c(F)cccc2Cl)c1C	-3.0	3.5	-8.2	-2.2	10.0	-0.2
Fc1ccc(Nc2ccc(-c3ccc(F)cc3)nn2)cc1	0.9	-11.6	-8.4	4.3	/	-0.4
COc1ccc(NC(=O)Nc2nnc(-c3ccncc3)s2)cc1	-2.2	6.7	0.0	-2.9	-21.4	0.1
O=C(c1ccccc1Sc1ccc([N+](=O)[O-])cc1Cl)N1CCOCC1	0.8	1.4	-6.1	44.9*	/	-0.7
Cc1ccc(NC(=O)C(=O)NNC(=O)c2cccs2)cc1	-4.9	-22.5	10.3*	6.5	17.8	-0.4
O=C(c1ccc2c(c1)OCO2)N1CCCc2ccccc21	-1.0	-27.3	0.1	-8.6	/	1.8
O=[N+]([O-])c1ccccc1OCCOCCOc1cccc2cccnc12	2.7	1.1	11.7*	7.9	/	0.3
CCN1C(=O)N[C@@H](c2ccco2)C(C(=O)OC)=C1C	/	/	/	8.3	-52.4	/
CC(C)(C)c1ncc(S(=O)(=O)c2ccc(C(F)(F)F)cn2)c(N)n1	/	-15.7	/	-5.7	-6.2	/
C[C@H](NC(=O)c1nc[nH]c1C(=O)N[C@@H](Cc1ccccc1)C(=O)OC(C)(C)C)C(=O)OCc1ccccc1	/	/	/	/	-18.7	/
COc1ccc(N(C)S(=O)(=O)c2cccc(C(=O)NC3CCCC3)c2)cc1	4.3	-14.3	-3.1	6.8	-19.9	0.1
Cc1ccc(NS(=O)(=O)c2cc(C(=O)NCCSc3ccc(C)cc3)ccc2C)cc1	-11.2	16.6	-4.6	-8.3	/	-7.1
Cc1cc(N2CCN(Cc3cn(C)nc3-c3cccc(Cl)c3)CC2)cc(C)n1	-12.3	-17.3	6.0	1.1	9.3	-0.1
CC1Oc2ccccc2C=C1/C=N/Nc1ccc(C(=O)O)cc1 (stereo unspecified)	/	17.2	/	-5.1	-5.7	/
CCOc1ccc(/C(O)=C2/C(=O)C(=O)N(CC3CCCO3)C2c2ccco2)cc1 (stereo unspecified)	-9.3	8.9	28.6*	-8.6	-18.0	-2.4
Cc1ccc(SCCSc2nc(C)cc(=O)[nH]2)cc1	/	/	/	/	-2.2	/
CN(C)S(=O)(=O)N1CCCC(C(=O)c2ccc(-c3ccccc3)c(F)c2)C1 (stereo unspecified)	-9.3	29.6	-2.1	-3.4	-0.4	-0.5
C(#Cc1ccccc1)C[N+]1(CC#Cc2ccccc2)CCCC1	-8.0	6.7	-3.1	1.0	-3.2	0.0
Cc1cc(=O)[nH]c(Nc2ccc(N(C)C)cc2)n1	/	/	/	/	11.7	/
CC1(C)Cc2c(C#N)c(NCc3ccco3)nc(-c3ccco3)c2CO1	-5.0	-260.2	12.3*	1.4	/	0.2
N#Cc1cc([N+](=O)[O-])ccc1NC(=O)COC(=O)C12CC3CC(CC(C3)C1)C2	-1.6	53.9*	-1.4	/	/	-0.6
COc1ccc(N(C)S(=O)(=O)c2cccc(C(=O)NCC3CCCCC3)c2)cc1	-1.7	54.7*	1.0	-7.7	-15.0	-0.6
CCOC(=O)N1CCC2(CC1)C(C#N)=C(N)Oc1n[nH]c(C)c12	-4.2	-18.5	10.0*	13.4	/	0.2
COc1ccccc1NC(=O)c1c(C)oc2c1CCCC2	-5.0	-0.8	-3.1	-2.9	/	0.4
COc1ccc(C2C(C(C)=O)=C(Nc3ccccc3)CC(C)(O)C2C(C)=O)cc1OC (stereo unspecified)	-0.6	3.5	13.6*	5.8	/	0.1
CCN(CC)CCOc1nc(C)nc2c1oc1ccccc12	-3.1	-22.4	13.8*	-2.3	/	3.7
